# The entries come from a sample that favours hits as a whole.
# E-sel inducer – E-selectin induction on HUVECs | P16581 | HUVEC E-selectin immunofluorescence imaging; normalized: neutral wells 0, TNF-alpha wells 100 | activation, % at 7.58 µM | 260,000 tested, 0.37% active;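 active means mean E-selectin-positive cell signal at least 10% of the positive control, reached in at least 60% of replicates, without over 20% cell loss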
# Target sequence (P16581 whole entry, looked up): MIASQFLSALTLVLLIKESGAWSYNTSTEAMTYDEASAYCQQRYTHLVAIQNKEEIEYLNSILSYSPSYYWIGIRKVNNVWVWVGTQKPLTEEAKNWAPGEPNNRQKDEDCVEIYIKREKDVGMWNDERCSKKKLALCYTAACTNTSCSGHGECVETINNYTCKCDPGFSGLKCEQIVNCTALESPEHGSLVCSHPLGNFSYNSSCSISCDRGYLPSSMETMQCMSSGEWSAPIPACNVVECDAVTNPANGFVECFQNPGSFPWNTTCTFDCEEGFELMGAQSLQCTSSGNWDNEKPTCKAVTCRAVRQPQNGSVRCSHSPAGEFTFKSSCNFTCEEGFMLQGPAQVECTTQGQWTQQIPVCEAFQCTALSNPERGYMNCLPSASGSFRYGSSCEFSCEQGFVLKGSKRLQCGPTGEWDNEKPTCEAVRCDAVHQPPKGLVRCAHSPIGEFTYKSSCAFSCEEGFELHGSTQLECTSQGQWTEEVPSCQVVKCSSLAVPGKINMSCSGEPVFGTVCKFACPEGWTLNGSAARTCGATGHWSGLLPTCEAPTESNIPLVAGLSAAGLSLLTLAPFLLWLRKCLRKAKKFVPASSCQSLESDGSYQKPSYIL
#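 Test system: HUVEC; input: 3,000 HUVEC/well; measured by: immunofluorescence imaging; read-out: % PE-positive cells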
# Active calls of the source: *.
SMILES,E-sel inducer
Cc1noc(C)c1S(=O)(=O)Nc1ccc2c(c1)CC(=O)N([C@H](C)CO)C[C@H](C)[C@H](CN(C)C(=O)Nc1ccccc1)O2,-0.1
O=C(NCC[C@@H]1CC[C@H](NS(=O)(=O)Cc2ccccc2)[C@@H](CO)O1)C1CCCCC1,0.7
COc1ccc(CN(C)C[C@@H]2Oc3ccc(NC(=O)c4ccncc4)cc3C(=O)N([C@H](C)CO)C[C@H]2C)cc1,92.6*
CN(C)CC#Cc1ccc([C@H]2[C@@H](CO)N3CCCCN(C(=O)C4CCC4)C[C@@H]23)cc1,0.2
CC(C)(C)c1cc(-c2ccccc2)no1,4.2
Cc1ccc(S(=O)(=O)NCc2csc(-c3cccs3)n2)cc1,7.2
CCOC(=O)Cn1cc(C#N)c2ccccc21,-0.1
CC(C)NC(=O)N(C)C[C@H]1Oc2ccc(NC(=O)CCN3CCOCC3)cc2C(=O)N([C@@H](C)CO)C[C@@H]1C,-11.6
CO[C@@H]1CN(C)C(=O)c2cc(NC(=O)NC(C)C)ccc2OC[C@H](C)N(CCC(F)(F)F)C[C@H]1C,-0.3
O=C(NCCNc1cc(Cl)ccc1[N+](=O)[O-])c1ccco1,-1.2
COc1ccc(OC)c2sc(NNC(=O)C3COc4ccccc4O3)nc12 (configuration not stated),8.0
C[C@@H]1CN([C@@H](C)CO)C(=O)Cc2cc(NC(=O)C3CC3)ccc2O[C@@H]1CN(C)Cc1ccc2c(c1)OCO2,48.8*
O=C(C[C@H]1C=C[C@H](NC(=O)c2ccncc2)[C@@H](CO)O1)NCc1ccncn1,-0.6
CN1CCN(C(=O)c2cc3c(c(-c4cccc(Br)c4)n2)[C@@H](CCO)N(S(=O)C(C)(C)C)C3)CC1 (some centres not stated),0.2
N#Cc1ccc(-c2csc(NC3=NCCCCC3)n2)cc1,44.2*
COCC(=O)N1CC2(CCN(S(C)(=O)=O)CC2)c2c(n(C)c3cc(OC)ccc23)[C@@H]1CO,-0.1
CC1Cc2ccccc2N1C(=O)CNc1ccccc1N1CCCCC1 (configuration not stated),0.4
Cc1noc(C)c1S(=O)(=O)Nc1ccc2c(c1)CC(=O)N([C@H](C)CO)C[C@H](C)[C@@H](CN(C)C(=O)Nc1cccc3ccccc13)O2,305.3*
C=C1CCN([C@@H](Cc2ccccc2)C(=O)NCCC(C)C)S(=O)(=O)c2ccccc21,-0.1
COc1ccc(NC(=O)Nc2ccc3c(c2)CC(=O)N([C@H](C)CO)C[C@@H](C)[C@@H](CN(C)S(=O)(=O)c2ccc(OC)cc2)O3)cc1,0.2
COc1ccc(S(=O)(=O)N(C)C[C@@H]2Oc3c(NC(=O)Nc4c(C)noc4C)cccc3C(=O)N([C@@H](C)CO)C[C@H]2C)cc1,2.6
CO[C@H]1CN(C)C(=O)c2cc(NC(C)=O)ccc2OC[C@H](C)N(Cc2cc(F)ccc2F)C[C@H]1C,0.2
C[C@@H]1CN([C@H](C)CO)C(=O)c2cc(C#CC3CCCCC3)cnc2O[C@H]1CN(C)Cc1ccncc1,-0.1
C[C@H](CO)N1C[C@H](C)[C@H](CN(C)Cc2ccc(Oc3ccccc3)cc2)Oc2ccc(NC(=O)c3ccncc3)cc2C1=O,0.0
O=C(C[C@@H]1CC[C@@H]2[C@H](COC[C@H](O)CN2C(=O)c2cccnc2)O1)NCC1CC1,0.7
SMILES,E-sel inducer
CN(C)C(=O)c1cn(-c2ccc(Cl)cc2)c(=O)c2ccccc12,-0.7
Cc1ccc(S(=O)(=O)N(C)C[C@H]2Oc3ccc(NC(=O)Nc4c(C)noc4C)cc3C(=O)N([C@H](C)CO)C[C@@H]2C)cc1,-0.2
COc1ccccc1S(=O)(=O)N(C)C[C@H]1OCc2ccccc2-c2ccccc2C(=O)N([C@@H](C)CO)C[C@H]1C,0.1
CN(C)C(=O)C[C@@H]1C[C@@H]2c3cc(NS(=O)(=O)c4ccccc4)ccc3O[C@@H]2[C@@H](CO)O1,-0.4
CC=Cc1ccc2n(c1=O)C[C@H]1[C@H](CO)[C@@H](C(=O)NCC3CC3)[C@@H]2N1CC1CCOCC1 (mixture of isomers),-0.5
COc1ccc(/C=N\NC(=O)c2ccccc2[N+](=O)[O-])cc1COc1c(F)c(F)c(F)c(F)c1F,-0.2
O=C(c1cc2c(c(-c3cccc(Br)c3)n1)[C@H](CCO)NC2)N1CCCCC1,15.9
O=C(C[C@@H]1CC[C@H]2[C@@H](COC[C@H](O)CN2C(=O)c2ccc(F)cc2)O1)Nc1ccc(-c2ccccc2)cc1,38.0*
CCOC(=O)c1cnc2cc(F)c(F)cc2c1N1CCOCC1,0.3
O=C(/C=C/c1ccco1)OCC(=O)N1CCCCC1,-0.1
C[C@@H]1CN([C@@H](C)CO)C(=O)Cc2cc(NC(=O)C3CC3)ccc2O[C@H]1CN(C)Cc1ccc2c(c1)OCO2,-5.5
Cc1cc(C)c(C)c(OCC(=O)O/N=C(\N)c2ccncc2)c1,0.0
CC1CCCC(C)N1C(=O)CSc1nc2c(c(=O)n(C)c(=O)n2C)n1C (configuration not stated),27.1*
Cc1ccc(-n2ncc3c(=O)[nH]c(SC(C)C)nc32)cc1,128.4*
O=[N+]([O-])c1ccc(N=Nc2ncc[nH]2)cc1,30.1*
COCCNC(=O)C[C@@H]1C[C@@H]2c3cc(NC(=O)Nc4ccccc4F)ccc3O[C@@H]2[C@@H](CO)O1,0.0
CCC(C)NC(=O)c1cc2c(=O)n(CC)c3ccccc3c2s1 (configuration not stated),0.1
C[C@@H]1CN([C@H](C)CO)C(=O)c2cc(NS(=O)(=O)c3cn(C)cn3)ccc2O[C@H]1CN(C)C(=O)Nc1ccc2c(c1)OCO2,255.3*
Cc1ccc(NCc2nnc(SCC(=O)Nc3nnc(C)s3)n2C)cc1,0.2
CCOC(CNC(=O)c1cc2c(=O)n(CC)c3ccccc3c2s1)OCC,-0.1
C[C@]12c3[nH]c4ccc(Cl)cc4c3CCN1C(=O)[C@@H](CC(=O)NCc1ccco1)C[C@@H]2C(=O)N1CCCCC1,53.0*
O=C(CCN1C(=O)/C(=C/c2cccs2)SC1=S)Nc1cccc(O)c1,12.2
Cc1ccccc1NC(=O)CN1CCN(c2ccc(F)cc2)CC1,-0.2
COc1ccc2[nH]c(=O)c(CN(c3ccccc3)S(=O)(=O)c3ccccc3)cc2c1,86.4*
O=C(CCN1C(=O)C2C3C=CC(C3)C2C1=O)Nc1ccccc1 (configuration not stated),1.9
CNc1ccccc1C(C)(C)c1cc(-c2cccc(Br)c2)no1,83.6*
O=C(C[C@@H]1C=C[C@@H](NC(=O)Nc2ccccc2F)[C@@H](CO)O1)NCc1ccc(-c2ccccc2)cc1,3.4
COc1ccc(NC2CCCN(C(=O)c3csc(C(C)C)n3)C2)cc1 (configuration not stated),1.5
